Results pooled from the literature.
Compare with care: the assays were run in different laboratories.
Target: Tyrosine-protein kinase TXK (TXK, Homo sapiens, UniProt P42681)
Sequence (P42681 1-527, as in one of the studies): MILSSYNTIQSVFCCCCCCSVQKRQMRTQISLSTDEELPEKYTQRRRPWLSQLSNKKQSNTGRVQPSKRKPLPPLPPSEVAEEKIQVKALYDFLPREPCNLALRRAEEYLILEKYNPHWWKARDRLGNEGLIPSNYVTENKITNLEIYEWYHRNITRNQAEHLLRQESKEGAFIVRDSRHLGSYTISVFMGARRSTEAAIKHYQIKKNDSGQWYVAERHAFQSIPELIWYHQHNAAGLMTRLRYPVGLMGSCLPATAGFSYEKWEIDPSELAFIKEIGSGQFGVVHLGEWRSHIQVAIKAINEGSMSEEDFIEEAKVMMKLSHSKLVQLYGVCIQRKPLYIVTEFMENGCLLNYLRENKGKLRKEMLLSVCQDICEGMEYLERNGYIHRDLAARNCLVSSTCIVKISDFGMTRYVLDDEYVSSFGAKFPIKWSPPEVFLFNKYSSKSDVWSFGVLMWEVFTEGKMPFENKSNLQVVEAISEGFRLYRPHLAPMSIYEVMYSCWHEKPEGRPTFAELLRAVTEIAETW

SMILES	test	setting	remaining binding [%]
N[C@@H]1CCN(c2nccc(-c3cnn4ncccc34)n2)C1	binding	1 µM	100
CNC(=O)[C@@H]1CC[C@@H](n2c(-c3ccc4cnccc4c3)nc3ccc(C(=O)NCc4cccc(C(N)=O)c4)cc32)C1	binding, competition with immobilised ligand	1 µM	100
CC1=C(C#N)[C@@H](c2ccc3[nH]nc(C)c3c2)C(C#N)=C(c2ccc(Cl)cc2)N1	binding, competition with immobilised ligand	1 µM	88.1
C[C@H]1CCN(c2nccc(-c3cnn4ncccc34)n2)C1	binding	1 µM	90
O=C(NCC1CCOCC1)c1n[nH]cc1NC(=O)c1c(F)cccc1F	binding, competition with immobilised ligand	1 µM	100
CNCc1ccccc1-c1csc([C@H](C)Nc2nc(C)nc3cc(OC)c(OC)cc23)c1	cell-free assay, competition with immobilised ligand	1 µM	100
C[C@@H](c1ccc(-n2cnc3c(N)ncnc32)cc1)N1CCc2nn(C)c(Cc3ccccc3)c2C1=O	binding, competition with immobilised ligand	0.1 µM	73
Cc1c(NC(=O)c2cc(C(N)=O)nc3cc(F)ccc23)c(C(F)(F)F)nn1Cc1ccc(C(C)(C)C)cc1	cell-free assay, competition with immobilised ligand	1 µM	100
Cc1cnn2ncc(-c3ccnc(N(C)C)n3)c2c1	binding	1 µM	100
Cc1cnc(Nc2ccc(C(=O)N3CCC(N4CCCC4)CC3)cc2)nc1-c1cc2ccccc2s1	binding, competition with immobilised ligand	1 µM	59
CCN1CCN(Cc2ccc(C(=O)Nc3ccc(C)c(Oc4ccc5c(c4)CC(=O)N5)c3)cc2C(F)(F)F)CC1	binding, competition with immobilised ligand	1 µM	100
F[C@@H]1CCN(c2nccc(-c3cnn4ncccc34)n2)C1	binding	1 µM	73
O=C(NCCCN1CCOCC1)c1ccc(Nc2ncc(Cl)c(-c3ccc(Cl)s3)n2)cc1	binding, competition with immobilised ligand	1 µM	99
CCCOc1ccc([C@@H]2[C@@H](C(=O)O)[C@H](c3ccc4c(c3)OCO4)CN2CC(=O)Nc2c(CC)cccc2CC)cc1	binding, competition with immobilised ligand	1 µM	100
CC1CCCN1c1nccc(-c2cnn3ncccc23)n1 (stereo not shown)	binding	1 µM	100
O=C(c1ccc(Nc2ncc(Cl)c(-c3cc4ccccc4s3)n2)cc1)N1CCC(N2CCCC2)CC1	binding, competition with immobilised ligand	1 µM	71
Cc1nc(N2CC[C@@H](O)C2)ncc1-c1cc(C(F)(F)F)cc2[nH]ncc12	binding, competition with immobilised ligand	1 µM	100
C=CC(=O)N1CCC(C(=O)NCC(=O)N2CCN(c3nc(-c4cnc(N)nc4C(F)F)nc(N4CCOCC4)n3)CC2)CC1	binding, competition with immobilised ligand	1 µM	100
Cn1nc(C(F)(F)F)cc1-c1cnc(N2CCc3cc(S(=O)(=O)Nc4c(F)cc(Cl)cc4F)cc(N4CCCC4=O)c32)nc1	binding, competition with immobilised ligand	1 µM	100
c1cncc(-c2cccc(Nc3nccc(NC4CCCCC4)n3)c2)c1	binding, competition with immobilised ligand	10 µM	20
CCOCCn1cc(C(=O)Nc2ccc(-n3nc(-c4cccnc4)cc3C(F)(F)F)cn2)ccc1=O	binding, competition with immobilised ligand	1 µM	81
CN(C)c1ncc(F)c(-c2cnn3ncccc23)n1	binding	1 µM	100
